Assay results as given in ChEMBL document CHEMBL4028886 (J Med Chem, 2017).
Active and inactive are the calls of the source. The rule behind the calls is not given here.

Key:
Assay type in all cases: cell-based
[1] = biological target: Sodium-dependent noradrenaline transporter (Homo sapiens, UniProt P23975); test: Inhibition of re-uptake of [3H]MPP+ at human NET expressed in HEK293 cells preincubated for 5 mins followed by […] addition measured after 3 min by liquid scintillation counting
Outline: (§1)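 HEK293 cells stably expressing human DAT or NET, seeded on PDL-coated plates 24 h before. Preincubated 5 min in Krebs–HEPES buffer pH 7.3 with compound at 0.001 μM to 1 mM (DMSO stock diluted in buffer). Substrate then added: 0.2 μM [3H]dopamine for DAT, 1 min; 0.05 μM [3H]MPP+ for NET, 3 min. Room temperature. Uptake stopped with ice-cold buffer. Cells lysed in 1% SDS and counted by scintillation. Unspecific uptake defined with 10 μM mazindol. IC50 by nonlinear regression.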

[2] = biological target: T1, Sodium-dependent dopamine transporter (Homo sapiens, UniProt Q01959); test: Inhibition of re-uptake of [3H]-dopamine at human DAT expressed in HEK293 cells preincubated for 5 mins followed by [3H]-dopamine addition measured after 1 min by liquid scintillation counting; outline: as §1
[3] = biological target: Sodium-dependent serotonin transporter (Homo sapiens, UniProt P31645); test: Inhibition of re-uptake of [3H]-5-HT at human SERT expressed in HEK293 cells preincubated for 5 mins followed by [3H]-dopamine addition measured after 1 min by liquid scintillation counting
[4] = biological target: T1, Sodium-dependent dopamine transporter; test: Displacement of [3H]WIN 35,428 from human DAT expressed in HEK293 cells at 2 and 4 uM after 30 mins in presence of increasing concentration of cocaine by liquid scintillation counting
Outline: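 Intact HEK-DAT cells on PDL-coated plates, in binding buffer (HEPES, NaCl, KCl, CaCl2, MgCl2, 10 μM ZnCl2, glucose, pH 7,3). Incubated with ~10 nM [3H]WIN 35,428, fixed concentrations of test compound and cocaine 0.001–1 μM, 30 min at 25 °C. Nonspecific binding defined with 30 μM mazindol. Cells lysed in 1% SDS and counted by scintillation. Reciprocal of bound (fmol) plotted against cocaine concentration as Dixon plot. Three experiments in triplicate, mean ± SD.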

Sodium-dependent noradrenaline transporter, sequence (P23975 whole entry): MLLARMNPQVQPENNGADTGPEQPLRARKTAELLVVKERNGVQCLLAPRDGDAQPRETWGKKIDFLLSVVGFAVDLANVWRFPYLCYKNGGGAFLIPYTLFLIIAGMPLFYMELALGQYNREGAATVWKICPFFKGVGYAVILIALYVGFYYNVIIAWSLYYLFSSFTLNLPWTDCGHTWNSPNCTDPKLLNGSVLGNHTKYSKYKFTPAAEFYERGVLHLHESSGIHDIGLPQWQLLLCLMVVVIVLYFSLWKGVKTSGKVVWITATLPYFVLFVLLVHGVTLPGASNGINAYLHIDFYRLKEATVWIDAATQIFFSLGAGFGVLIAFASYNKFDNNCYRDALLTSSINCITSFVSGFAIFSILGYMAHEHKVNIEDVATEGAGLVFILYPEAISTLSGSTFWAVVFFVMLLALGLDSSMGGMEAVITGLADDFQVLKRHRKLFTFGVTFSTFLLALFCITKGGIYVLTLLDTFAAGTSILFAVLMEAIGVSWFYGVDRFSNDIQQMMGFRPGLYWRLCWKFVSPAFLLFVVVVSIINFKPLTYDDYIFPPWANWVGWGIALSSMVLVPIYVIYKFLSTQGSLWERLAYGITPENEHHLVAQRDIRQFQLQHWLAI
Sodium-dependent serotonin transporter, sequence (P31645 whole entry): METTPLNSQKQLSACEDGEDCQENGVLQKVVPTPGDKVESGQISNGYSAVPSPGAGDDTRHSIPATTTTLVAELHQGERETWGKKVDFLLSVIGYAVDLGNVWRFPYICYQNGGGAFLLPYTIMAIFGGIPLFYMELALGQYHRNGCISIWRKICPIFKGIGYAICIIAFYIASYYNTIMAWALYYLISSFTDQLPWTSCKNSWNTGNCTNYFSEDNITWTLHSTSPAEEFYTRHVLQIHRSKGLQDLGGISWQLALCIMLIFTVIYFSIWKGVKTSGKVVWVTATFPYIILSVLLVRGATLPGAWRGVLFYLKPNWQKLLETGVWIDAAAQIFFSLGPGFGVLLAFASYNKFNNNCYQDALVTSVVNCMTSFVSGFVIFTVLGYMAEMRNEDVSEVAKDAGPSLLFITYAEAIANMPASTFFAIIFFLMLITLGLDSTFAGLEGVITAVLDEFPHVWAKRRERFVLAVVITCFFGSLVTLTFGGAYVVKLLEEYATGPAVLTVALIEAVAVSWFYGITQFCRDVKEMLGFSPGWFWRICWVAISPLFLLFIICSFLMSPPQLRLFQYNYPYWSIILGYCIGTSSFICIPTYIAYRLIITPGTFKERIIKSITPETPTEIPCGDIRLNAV
T1 sequence (Q01959 whole entry): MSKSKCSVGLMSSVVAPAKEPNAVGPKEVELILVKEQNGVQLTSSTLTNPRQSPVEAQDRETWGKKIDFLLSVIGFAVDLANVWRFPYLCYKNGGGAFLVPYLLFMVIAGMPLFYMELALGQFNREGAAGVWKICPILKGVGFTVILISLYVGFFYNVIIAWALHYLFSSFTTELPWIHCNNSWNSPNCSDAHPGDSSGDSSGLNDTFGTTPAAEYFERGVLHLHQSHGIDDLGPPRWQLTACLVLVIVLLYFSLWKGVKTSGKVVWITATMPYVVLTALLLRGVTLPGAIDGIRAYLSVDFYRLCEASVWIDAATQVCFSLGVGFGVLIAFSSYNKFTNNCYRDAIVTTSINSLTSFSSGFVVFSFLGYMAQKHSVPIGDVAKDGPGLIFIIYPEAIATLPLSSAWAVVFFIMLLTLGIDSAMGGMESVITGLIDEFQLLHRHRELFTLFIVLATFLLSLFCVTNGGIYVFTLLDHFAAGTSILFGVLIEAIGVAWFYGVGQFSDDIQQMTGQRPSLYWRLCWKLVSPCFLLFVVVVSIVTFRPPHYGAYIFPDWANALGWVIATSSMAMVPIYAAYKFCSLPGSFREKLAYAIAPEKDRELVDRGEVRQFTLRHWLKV

SMILES | IC50 ([1]; read-out: IC50) | IC50 ([1]; hek293) | IC50 ([2]; read-out: IC50) | IC50 ([3]; hek293) | IC50 ([3]; read-out: IC50) | inhibition [4] | IC50 ([2]; hek293)
NC(=O)C[S+]([O-])C(c1ccccc1)c1ccccc1 (stereo unspecified) [MODAFINIL] | 284 µM |  |  |  |  |  | 
[O-][S+](Cc1nc(O)cc(C(F)(F)F)n1)C(c1ccccc1)c1ccccc1 (stereo unspecified) |  | Not Active | 40.4 µM | Not Active |  |  | 
[O-][S+](Cc1sccc1Cl)C(c1ccccc1)c1ccccc1 (stereo unspecified) | 188 µM |  | 4.9 µM | Not Active |  |  | 
[O-][S+](Cc1ccncc1)C(c1ccccc1)c1ccccc1 (stereo unspecified) |  | Not Active | 63.5 µM | Not Active |  |  | 
Cc1cc(O)nc(C[S+]([O-])C(c2ccccc2)c2ccccc2)n1 (stereo unspecified) |  | Not Active | 109 µM | Not Active |  |  | 
[O-][S+](Cc1csc(Br)c1)C(c1ccccc1)c1ccccc1 (stereo unspecified) | 67.2 µM |  | 16.6 µM |  | 44.7 µM |  | 
CC(C)c1nnsc1C[S+]([O-])C(c1ccccc1)c1ccccc1 (stereo unspecified) | 30 µM |  | 69.1 µM | Not Active |  |  | 
Cc1cnc(C[S+]([O-])C(c2ccccc2)c2ccccc2)nc1 (stereo unspecified) |  | Not Active | 156 µM | Not Active |  |  | 
[O-][S+](Cc1ccc(Cl)s1)C(c1ccccc1)c1ccccc1 (stereo unspecified) | 68.4 µM |  | 12.8 µM |  | 57.2 µM |  | 
[O-][S@@+](Cc1cccs1)[C@@H](c1ccccc1)c1ccc(Br)cc1 |  | Not Active | 4.1 µM | Not Active |  |  | 
Cc1ccc(C(c2ccc(C)cc2)[S+]([O-])Cc2cccs2)cc1 (stereo unspecified) |  | Not Active | 5.8 µM | Not Active |  |  | 
[O-][S+](Cc1cccs1)C(c1ccccc1)c1ccc(Br)cc1 (stereo in doubt; 11g) |  |  | 3.7 µM |  |  |  | 
[O-][S+](Cc1cc(Br)cs1)C(c1ccccc1)c1ccccc1 (stereo unspecified) |  | Not Active | 13.7 µM |  | 70.9 µM |  | 
COC1NN=C(C[S+]([O-])C(c2ccccc2)c2ccccc2)S1 (stereo unspecified) | 146 µM |  | 108 µM | Not Active |  |  | 
Cc1ccc(C(c2ccccc2)[S+]([O-])Cc2cccs2)cc1 (stereo unspecified) | 152 µM |  | 2 µM |  | 118 µM |  | 
Cc1cc(C[S+]([O-])C(c2ccccc2)c2ccccc2)nc(C)n1 (stereo unspecified) | 768 µM |  | 82.6 µM | Not Active |  |  | 

SMILES | IC50 ([1]; read-out: IC50) | IC50 ([1]; hek293) | IC50 ([2]; read-out: IC50) | IC50 ([3]; hek293) | IC50 ([3]; read-out: IC50) | inhibition [4] | IC50 ([2]; hek293)
[O-][S+](Cc1cccs1)C(c1ccc(Cl)cc1)c1ccc(Cl)cc1 (stereo unspecified) |  | Not Active | 7.2 µM | Not Active |  |  | 
[O-][S+](Cc1ccsc1)C(c1ccccc1)c1ccccc1 (stereo unspecified) | 57.6 µM |  | 3 µM | Not Active |  |  | 
[O-][S+](Cc1cccs1)C(c1ccccc1)c1ccc(Br)cc1 (stereo in doubt; 11h) |  |  | 2.4 µM |  |  |  | 
Cc1nc(O)cc(C[S+]([O-])C(c2ccccc2)c2ccccc2)n1 (stereo unspecified) |  | Not Active | 3.1 µM | Not Active |  | Active | 
COc1ccnc(C[S+]([O-])C(c2ccccc2)c2ccccc2)c1OC (stereo unspecified) |  | Not Active |  | Not Active |  |  | Not Active
COc1cc(C)nc(C[S+]([O-])C(c2ccccc2)c2ccccc2)n1 (stereo unspecified) | 228 µM |  | 90.5 µM | Not Active |  |  | 
Cc1noc(C[S+]([O-])C(c2ccccc2)c2ccccc2)n1 (stereo unspecified) |  | Not Active | 56.7 µM | Not Active |  |  | 
[O-][S+](Cc1ccsc1Br)C(c1ccccc1)c1ccccc1 (stereo unspecified) | 144 µM |  | 29.3 µM |  | 59.6 µM |  | 
[O-][S@+](Cc1cccs1)[C@H](c1ccccc1)c1ccc(Br)cc1 |  | Not Active | 1.5 µM | Not Active |  |  | 
Cc1nnc(C[S+]([O-])C(c2ccccc2)c2ccccc2)s1 (stereo unspecified) |  | Not Active |  | Not Active |  |  | Not Active
[O-][S+](Cc1cccs1)C(c1ccccc1)c1ccc(Br)cc1 (stereo in doubt; 11c) |  | Not Active | 4.2 µM | Not Active |  |  | 
[O-][S+](Cc1nc(C(F)(F)F)no1)C(c1ccccc1)c1ccccc1 (stereo unspecified) | 71 µM |  | 43.7 µM |  | 209 µM |  | 
O=c1[nH]nc(C[S+]([O-])C(c2ccccc2)c2ccccc2)s1 (stereo unspecified) | 85.7 µM |  | 38.1 µM | Not Active |  |  | 
[O-][S+](Cc1cc(C2CC2)on1)C(c1ccccc1)c1ccccc1 (stereo unspecified) |  | Not Active | 38.6 µM | Not Active |  |  | 
Cc1scc(C[S+]([O-])C(c2ccccc2)c2ccccc2)c1C (stereo unspecified) |  | Not Active | 284 µM | Not Active |  |  | 
[O-][S+](Cc1cccs1)C(c1ccc(F)cc1)c1ccc(F)cc1 (stereo unspecified) | 113 µM |  | 4 µM |  | 120 µM |  | 
